Assay results as given in ChEMBL document CHEMBL4364301 (Eur J Med Chem, 2019).

How the values were obtained:
Type in all cases: functional
[1] = test system: LNCaP; assay: Antiproliferative activity against human LNCAP cells assessed as reduction in cell growth incubated for 96 hrs by propidium iodide based 2D monolayer assay
How it was run: (§1)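 After 24 h recovery, compound in medium or medium alone (control wells) was added at 10 half-log concentrations from 0.0032 to 100 µM, in triplicate, with at most 0.3% DMSO. After 96 h, wells were PBS-washed, stained with 7 µg/ml PI and 0.1% Triton X-100, and fluorescence read at 530/620 nm. IC50 came from a 4-parameter fit, geometric mean.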

[2] = test system: DU-145; assay: Antiproliferative activity against human DU145 cells assessed as reduction in cell growth incubated for 96 hrs by propidium iodide based 2D monolayer assay; details: DU-145, 96 h; how it was run: as §1
[3] = test system: VCaP; assay: Antiproliferative activity against human VCaP cells assessed as reduction in cell growth incubated for 96 hrs by propidium iodide based 2D monolayer assay
How it was run: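 VCaP cells in RPMI 1640 with 10% FCS at 37 °C, 5% CO2, seeded 4,000–20,000 cells/well and left 24 h before dosing. Compounds from DMSO stocks were diluted in half-log steps in medium, 10 concentrations 0.0032–100 μM, triplicate wells, max 0.3% DMSO. After 96 h, cells were washed, stained with 7 μg/ml propidium iodide plus 0.1% Triton X-100 for 1–2 h at room temperature, and fluorescence read at ex 530/em 620 nm.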

[4] = test system: CWR22R; assay: Antiproliferative activity against human 22Rv1 cells assessed as reduction in cell growth incubated for 96 hrs by propidium iodide based 2D monolayer assay; details: 22Rv1, 96 h; how it was run: as §1

CC(O)(COc1ccc(C#N)cc1)C(=O)Nc1cccc(S(F)(F)(F)(F)F)c1 (racemic)
IC50 [1]: 30 µM
IC50 [2]: 42.6 µM
IC50 [3]: 26.6 µM
IC50 [4]: 32.5 µM

CC(O)(COc1cccc(OC(F)(F)F)c1)C(=O)Nc1ccc(S(F)(F)(F)(F)F)cc1 (racemic)
IC50 [1]: 11 µM
IC50 [2]: 18.4 µM
IC50 [3]: 18.3 µM
IC50 [4]: 17.3 µM

CC(O)(COc1cccc(OC(F)(F)F)c1)C(=O)Nc1cccc(S(F)(F)(F)(F)F)c1 (racemic)
IC50 [1]: 15.2 µM
IC50 [2]: 30.1 µM
IC50 [3]: 28.6 µM
IC50 [4]: 18.8 µM

CC(O)(CS(=O)(=O)c1ccc(S(F)(F)(F)(F)F)cc1)C(=O)Nc1ccc(C#N)cc1C(F)(F)F (racemic)
IC50 [1]: 17.8 µM
IC50 [2]: 25.6 µM
IC50 [3]: 43 µM
IC50 [4]: 19.4 µM

CC(O)(CS(=O)(=O)c1ccc(S(F)(F)(F)(F)F)cc1)C(=O)Nc1ccc([N+](=O)[O-])cc1C(F)(F)F (racemic)
IC50 [1]: 12.5 µM
IC50 [2]: 17.7 µM
IC50 [3]: 28.6 µM
IC50 [4]: 18.7 µM

CC(O)(CS(=O)(=O)c1cccc(S(F)(F)(F)(F)F)c1)C(=O)Nc1ccc([N+](=O)[O-])cc1C(F)(F)F (racemic)
IC50 [1]: 6.5 µM
IC50 [2]: 100 µM
IC50 [3]: 100 µM
IC50 [4]: 100 µM

CC(O)(COc1ccc(C#N)c(F)c1)C(=O)Nc1cccc(S(F)(F)(F)(F)F)c1 (racemic)
IC50 [1]: 83.7 µM
IC50 [2]: 74.8 µM
IC50 [3]: 91.9 µM
IC50 [4]: 63.4 µM

CC(O)(CS(=O)(=O)c1cccc(C(F)(F)F)c1)C(=O)Nc1ccc(S(F)(F)(F)(F)F)cc1 (racemic)
IC50 [1]: 21 µM
IC50 [2]: 31.9 µM
IC50 [3]: 32 µM
IC50 [4]: 23.8 µM

CC(O)(CS(=O)(=O)c1cccc(S(F)(F)(F)(F)F)c1)C(=O)Nc1ccc(S(F)(F)(F)(F)F)cc1 (racemic)
IC50 [1]: 31.3 µM
IC50 [2]: 34 µM
IC50 [3]: 24.8 µM
IC50 [4]: 39.9 µM

CC(O)(CS(=O)(=O)c1ccc(C(F)(F)F)cc1)C(=O)Nc1ccc(S(F)(F)(F)(F)F)cc1 (racemic)
IC50 [1]: 20.7 µM
IC50 [2]: 29.3 µM
IC50 [3]: 27.7 µM
IC50 [4]: 28.9 µM

CC(O)(COc1ccc(S(F)(F)(F)(F)F)cc1)C(=O)Nc1ccc(S(F)(F)(F)(F)F)cc1 (racemic)
IC50 [1]: 9.8 µM
IC50 [2]: 24.9 µM
IC50 [3]: 9.3 µM
IC50 [4]: 13 µM

CC(O)(COc1ccc(C#N)cc1C(F)(F)F)C(=O)Nc1cccc(S(F)(F)(F)(F)F)c1 (racemic)
IC50 [1]: 16.4 µM
IC50 [2]: 22.8 µM
IC50 [3]: 30.6 µM
IC50 [4]: 18.3 µM

CC(O)(COc1cccc(S(F)(F)(F)(F)F)c1)C(=O)Nc1ccc([N+](=O)[O-])cc1C(F)(F)F (racemic)
IC50 [1]: 12.1 µM
IC50 [2]: 18 µM
IC50 [3]: 20.3 µM
IC50 [4]: 15.5 µM

CC(O)(COc1ccc(OC(F)(F)F)cc1)C(=O)Nc1ccc(S(F)(F)(F)(F)F)cc1 (racemic)
IC50 [1]: 18.6 µM
IC50 [2]: 24.8 µM
IC50 [3]: 12.8 µM
IC50 [4]: 27.9 µM

CC(O)(COc1cccc(C(F)(F)F)c1)C(=O)Nc1cccc(S(F)(F)(F)(F)F)c1 (racemic)
IC50 [1]: 28.8 µM
IC50 [2]: 31.7 µM
IC50 [3]: 22.5 µM
IC50 [4]: 28.9 µM

CC(O)(COc1cccc(S(F)(F)(F)(F)F)c1)C(=O)Nc1ccc(S(F)(F)(F)(F)F)cc1 (racemic)
IC50 [1]: 12 µM
IC50 [2]: 29.6 µM
IC50 [3]: 11.4 µM
IC50 [4]: 17.6 µM

CC(O)(CS(=O)(=O)c1ccc(S(F)(F)(F)(F)F)cc1)C(=O)Nc1ccc([N+](=O)[O-])c(C(F)(F)F)c1 (racemic)
IC50 [1]: 10 µM
IC50 [2]: 17.7 µM
IC50 [3]: 19.2 µM
IC50 [4]: 14.7 µM

CC(O)(COc1ccc(S(F)(F)(F)(F)F)cc1)C(=O)Nc1cccc(S(F)(F)(F)(F)F)c1 (racemic)
IC50 [1]: 8 µM
IC50 [2]: 12.8 µM
IC50 [3]: 8 µM
IC50 [4]: 10.2 µM

CC(O)(COc1ccccc1OC(F)(F)F)C(=O)Nc1ccc(S(F)(F)(F)(F)F)cc1 (racemic)
IC50 [1]: 8.9 µM
IC50 [2]: 16.8 µM
IC50 [3]: 9.7 µM
IC50 [4]: 7.3 µM

CC(O)(CS(=O)(=O)c1ccccc1C(F)(F)F)C(=O)Nc1ccc(S(F)(F)(F)(F)F)cc1 (racemic)
IC50 [1]: 10.8 µM
IC50 [2]: 29.4 µM
IC50 [3]: 23.8 µM
IC50 [4]: 17.4 µM

CC(O)(CS(=O)(=O)c1cccc(S(F)(F)(F)(F)F)c1)C(=O)Nc1ccc([N+](=O)[O-])c(C(F)(F)F)c1 (racemic)
IC50 [1]: 13.8 µM
IC50 [2]: 17.2 µM
IC50 [3]: 24.6 µM
IC50 [4]: 14.8 µM

CC(O)(CS(=O)(=O)c1ccc(S(F)(F)(F)(F)F)cc1)C(=O)Nc1ccc(S(F)(F)(F)(F)F)cc1 (racemic)
IC50 [1]: 29.2 µM
IC50 [2]: 28.9 µM
IC50 [3]: 15.7 µM
IC50 [4]: 17.3 µM

CC(O)(COc1ccc(C#N)cc1)C(=O)Nc1ccc(S(F)(F)(F)(F)F)cc1 (racemic)
IC50 [1]: 100 µM
IC50 [2]: 32.2 µM
IC50 [3]: 100 µM
IC50 [4]: 26.1 µM

CC(O)(COc1ccccc1C(F)(F)F)C(=O)Nc1cccc(S(F)(F)(F)(F)F)c1 (racemic)
IC50 [1]: 26.3 µM
IC50 [2]: 52.2 µM
IC50 [3]: 36.7 µM
IC50 [4]: 34.9 µM

CC(O)(COc1cccc(C(F)(F)F)c1)C(=O)Nc1ccc(S(F)(F)(F)(F)F)cc1 (racemic)
IC50 [1]: 24.7 µM
IC50 [2]: 21.9 µM
IC50 [3]: 24.7 µM
IC50 [4]: 14.6 µM

CC(O)(COc1ccc(OC(F)(F)F)cc1)C(=O)Nc1cccc(S(F)(F)(F)(F)F)c1 (racemic)
IC50 [1]: 12.7 µM
IC50 [2]: 19.1 µM
IC50 [3]: 20.2 µM
IC50 [4]: 12.9 µM

CC(O)(COc1ccc(C(F)(F)F)cc1)C(=O)Nc1cccc(S(F)(F)(F)(F)F)c1 (racemic)
IC50 [1]: 9.6 µM
IC50 [2]: 13.6 µM
IC50 [3]: 13.3 µM
IC50 [4]: 3.6 µM

CC(O)(COc1cccc(S(F)(F)(F)(F)F)c1)C(=O)Nc1ccc(C(F)(F)F)cc1 (racemic)
IC50 [1]: 12.8 µM
IC50 [2]: 21 µM
IC50 [3]: 23.8 µM
IC50 [4]: 15.8 µM

CC(O)(COc1ccc(C#N)c(F)c1)C(=O)Nc1ccc(S(F)(F)(F)(F)F)cc1 (racemic)
IC50 [1]: 100 µM
IC50 [2]: 30.4 µM
IC50 [3]: 100 µM
IC50 [4]: 24.3 µM

CC(O)(COc1ccc(S(F)(F)(F)(F)F)cc1)C(=O)Nc1ccc(C(F)(F)F)cc1 (racemic)
IC50 [1]: 11.7 µM
IC50 [2]: 27.4 µM
IC50 [3]: 14.7 µM
IC50 [4]: 12.9 µM

CC(O)(COc1cccc(S(F)(F)(F)(F)F)c1)C(=O)Nc1cccc(S(F)(F)(F)(F)F)c1 (racemic)
IC50 [1]: 10.9 µM
IC50 [2]: 30.7 µM
IC50 [3]: 26.7 µM
IC50 [4]: 27.3 µM

CC(O)(CS(=O)(=O)c1ccc(F)cc1)C(=O)Nc1ccc(S(F)(F)(F)(F)F)cc1 (racemic)
IC50 [1]: 18.2 µM
IC50 [2]: 27.7 µM
IC50 [3]: 34.2 µM
IC50 [4]: 20.6 µM

CC(O)(COc1ccccc1OC(F)(F)F)C(=O)Nc1cccc(S(F)(F)(F)(F)F)c1 (racemic)
IC50 [1]: 16.1 µM
IC50 [2]: 38.1 µM
IC50 [3]: 27.7 µM
IC50 [4]: 30 µM

CC(O)(COc1ccc(C#N)cc1C(F)(F)F)C(=O)Nc1ccc(S(F)(F)(F)(F)F)cc1 (racemic)
IC50 [1]: 100 µM
IC50 [2]: 21.2 µM
IC50 [3]: 100 µM
IC50 [4]: 13.8 µM

CC(O)(CS(=O)(=O)c1cccc(S(F)(F)(F)(F)F)c1)C(=O)Nc1ccc(C#N)cc1C(F)(F)F (racemic)
IC50 [1]: 12.9 µM
IC50 [2]: 22.1 µM
IC50 [3]: 20.8 µM
IC50 [4]: 14.3 µM
